Source: ChEMBL document CHEMBL1131138, “A novel class of orally active non-peptide bradykinin B2 receptor antagonists. 3. Discovering bioisosteres of the imidazo[1,2-a] pyridine moiety” (J Med Chem, 1998)

Assays:
B2 bradykinin receptor [1] = biological target: T1, B2 bradykinin receptor (Cavia porcellus, UniProt O70526); test: Concentration required to inhibit specific binding of [ 3H]BK (0.06 nM) to Bradykinin receptor B2 in guinea pig ileum membrane preparations by 50%.; format: cell membranes
T1 sequence (O70526 whole entry): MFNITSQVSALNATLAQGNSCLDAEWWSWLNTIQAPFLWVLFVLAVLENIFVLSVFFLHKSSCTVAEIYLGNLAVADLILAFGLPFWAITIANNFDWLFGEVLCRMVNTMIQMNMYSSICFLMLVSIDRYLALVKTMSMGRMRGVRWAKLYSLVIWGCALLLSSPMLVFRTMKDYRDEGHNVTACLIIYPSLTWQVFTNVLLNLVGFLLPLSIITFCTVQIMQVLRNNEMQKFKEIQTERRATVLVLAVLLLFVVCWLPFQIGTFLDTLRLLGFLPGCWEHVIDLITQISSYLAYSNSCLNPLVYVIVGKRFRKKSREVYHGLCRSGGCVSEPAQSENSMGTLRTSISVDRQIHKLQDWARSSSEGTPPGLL
Summary of the method: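 Ileal membranes from male Hartley guinea pigs (0.2 mg protein/mL) in TES buffer pH 6.8 with phenanthroline, bacitracin, DTT, captopril and BSA. Incubated with 0.06 nM [3H]BK plus compound for 60 min at room temperature, then filtered through GF/B and counted by scintillation.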

B2 bradykinin receptor [2] = biological target: T2, B2 bradykinin receptor (Homo sapiens, UniProt P30411); test: Inhibition specific binding of [3H]BK (1.0 nM) to human Bradykinin receptor B2 which was expressed in CHO (Chinese hamster ovary) cells by 50%.; format: cell-based
T2 sequence (P30411 whole entry): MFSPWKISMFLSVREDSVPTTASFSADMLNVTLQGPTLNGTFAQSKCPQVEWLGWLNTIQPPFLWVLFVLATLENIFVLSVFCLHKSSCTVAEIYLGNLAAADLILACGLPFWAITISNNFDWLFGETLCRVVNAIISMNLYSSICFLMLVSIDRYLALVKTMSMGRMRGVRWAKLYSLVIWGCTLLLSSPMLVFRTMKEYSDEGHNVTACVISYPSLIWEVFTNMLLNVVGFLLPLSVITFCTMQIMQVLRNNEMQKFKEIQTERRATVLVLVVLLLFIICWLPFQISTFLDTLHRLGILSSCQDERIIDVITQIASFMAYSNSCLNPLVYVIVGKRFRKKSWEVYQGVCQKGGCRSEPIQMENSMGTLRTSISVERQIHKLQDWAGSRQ
Summary of the method: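 CHO (dhfr−) cells stably expressing human B2 receptor, seeded at 3.0 × 10^4 cells/well and cultured 1 day. Whole cells incubated with 1.0 nM [3H]BK plus compound for 2 h at 4 °C in HEPES/N-methyl-D-glucamine buffer pH 7.2 with bacitracin, enalaprilat and BSA. Washed, solubilized in SDS/NaOH and counted. Nonspecific binding with 1 μM BK; DMSO below 3%; three experiments.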

Cavia porcellus [3] = test: In vivo inhibition of Bradykinin induced Bronchoconstriction in anaesthetized guinea pig following 1 mg/kg p.o.; format: functional; conditions: route oral
Summary of the method: (§1)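 Male Hartley guinea pigs (470–750 g), fasted overnight, anesthetized with ip pentobarbital (30 mg/kg) and ventilated at 10 mL/kg, 60 breaths/min. Given alcuronium (0.5 mg/kg iv) and propranolol (10 mg/kg sc). BK 5 μg/kg iv, with bronchoconstriction read as peak pulmonary insufflation pressure (modified Konzett–Rössler).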

Cavia porcellus [4] = test: Inhibition of Bradykinin induced Bronchoconstriction in anaesthetized guinea pig at 0.32mg/kg, po; format: functional; summary of the method: as §1
B2 bradykinin receptor [5] = biological target: T2, B2 bradykinin receptor; test: Concentration required to inhibit specific binding of [3H]BK (1.2 nM) to A-431 cells (human epidermoid carcinoma) which express Bradykinin receptor B2 by 50%.; format: cell-based

| SMILES | IC50 (B2 bradykinin receptor [1]) [nM] | IC50 (B2 bradykinin receptor [2]) [nM] | inhibition in vivo at 1 mg/kg (Cavia porcellus [3]) [%] | inhibition in vivo at 0.32 mg/kg (Cavia porcellus [4]) [%] | IC50 (B2 bradykinin receptor [5]) [nM] |
| --- | --- | --- | --- | --- | --- |
| CNC(=O)c1ccc(/C=C/C(=O)NCC(=O)N(C)c2ccc(C)c(COc3cccc4ncc(C)nc34)c2C)cc1 | 3.5 | 17 | – | – | – |
| CC(=O)Nc1ccc(/C=C/C(=O)NCC(=O)N(C)c2ccc(Cl)c(COc3cccc4ccc(C)nc34)c2Cl)cc1 | 0.5 | 1.9 | 80 | 33.2 | – |
| CNC(=O)c1ccc(/C=C/C(=O)NCC(=O)N(C)c2ccc(C)c(COc3cccc4c3nc(COC)n4C)c2C)cc1 | 1000 | 9100 | – | – | – |
| CC(=O)Nc1ccc(/C=C/C(=O)NCC(=O)N(C)c2ccc(C)c(COc3cccc4ncc(C)nc34)c2C)cn1 | 48 | 130 | – | – | – |
| Cc1ccc2cccc(OCc3c(Cl)ccc(N(C)C(=O)CNC(=O)/C=C/c4cccnc4)c3Cl)c2n1 | 0.79 | 470 | 97.2 | 63.7 | – |
| Cc1cnc2cccc(OCc3c(Cl)ccc(N(C)C(=O)CNC(=O)/C=C/c4ccc(N5CCCC5=O)cc4)c3Cl)c2n1 | 1.1 | 26 | – | – | – |
| Cc1nc2c(OCc3c(Cl)ccc(N(C)C(=O)CNC(=O)/C=C/c4ccc(C(=O)N(C)C)cc4)c3Cl)cccn2c1Br | – | 2.2 | – | – | – |
| Cc1ccc2cccc(OCc3c(Cl)ccc(N(C)C(=O)CNC(=O)/C=C/c4ccc(C(=O)Nc5ccncc5)cc4)c3Cl)c2n1 | 1.1 | 1.8 | 29.5 | – | – |
| Cc1ccc2cccc(OCc3c(Cl)ccc(N(C)C(=O)CNC(=O)/C=C/c4ccc(N5CCCC5=O)cc4)c3Cl)c2n1 | 0.55 | 3.2 | 85.3 | 44.7 | – |
| CNC(=O)c1ccc(/C=C/C(=O)NCC(=O)N(C)c2ccc(Cl)c(COc3cccc4c3nc(-c3ccccc3)n4C)c2Cl)cc1 | 510 | > 1000 | – | – | – |
| CNC(=O)c1ccc(/C=C/C(=O)NCC(=O)N(C)c2ccc(C)c(COc3cccc4ccc(C)nc34)c2C)cc1 | 0.97 | 4.8 | 90.5 | 79 | – |
| Cc1cnc2cccc(OCc3c(C)ccc(N(C)C(=O)CNC(=O)/C=C/c4ccc(N5CCCC5=O)cc4)c3C)c2n1 | 2.4 | 46 | – | – | – |
| COc1nc2c(OCc3c(Cl)ccc(N(C)C(=O)CNC(=O)/C=C/c4ccc(NC(C)=O)nc4)c3Cl)cccc2n1C | 0.65 | 4.2 | 55.4 | – | – |
| Cc1ccc2cccc(OCc3c(Cl)ccc(N(C)C(=O)CNC(=O)/C=C/c4ccc(NC(=O)c5ccncc5)nc4)c3Cl)c2n1 | 3.3 | 2.8 | 68.8 | – | – |
| CNC(=O)c1ccc(/C=C/C(=O)NCC(=O)N(C)c2ccc(Cl)c(COc3cccc4c(C)c(C)oc34)c2Cl)cc1 | 23 | 270 | – | – | – |
| Cc1cnc2cccc(OCc3c(Cl)ccc(N(C)C(=O)CNC(=O)/C=C/c4ccc(C(=O)N(C)C)cc4)c3Cl)c2n1 | 1.9 | 44 | – | – | – |
| Cc1ccc2cccc(OCc3c(Cl)ccc(N(C)C(=O)CNC(=O)/C=C/c4ccccc4)c3Cl)c2n1 | 0.69 | 340 | 25.2 | – | – |
| CNC(=O)c1ccc(/C=C/C(=O)NCC(=O)N(C)c2ccc(Cl)c(COc3cccc4ccc(C)nc34)c2Cl)cn1 | 0.68 | 4.6 | 93.9 | 68.4 | – |
| CNC(=O)c1ccc(/C=C/C(=O)NCC(=O)N(C)c2ccc(C)c(COc3cccc4ncc(C)nc34)c2C)cn1 | 18 | 590 | – | – | – |
| COc1nc2c(OCc3c(Cl)ccc(N(C)C(=O)CNC(=O)/C=C/c4ccc(C(=O)N(C)C)cc4)c3Cl)cccc2n1C | 0.94 | 14 | 87.7 | – | – |
| CC(=O)Nc1ccc(/C=C/C(=O)NCC(=O)N(C)c2ccc(C)c(COc3cccc4ccc(C)nc34)c2C)cn1 | 0.82 | 8.5 | 98.2 | 55.5 | – |
| CNC(=O)c1ccc(/C=C/C(=O)NCC(=O)N(C)c2ccc(C)c(COc3cccc4c3nc(SC)n4C)c2C)cc1 | 9.5 | 79 | – | – | – |

| SMILES | IC50 (B2 bradykinin receptor [1]) [nM] | IC50 (B2 bradykinin receptor [2]) [nM] | inhibition in vivo at 1 mg/kg (Cavia porcellus [3]) [%] | inhibition in vivo at 0.32 mg/kg (Cavia porcellus [4]) [%] | IC50 (B2 bradykinin receptor [5]) [nM] |
| --- | --- | --- | --- | --- | --- |
| Cc1ccc2cccc(OCc3c(C)ccc(N(C)C(=O)CNC(=O)/C=C/c4ccc(N5CCCC5=O)nc4)c3C)c2n1 | 1.4 | 39 | – | – | – |
| Cc1ccc2cccc(OCc3c(Cl)ccc(N(C)C(=O)CNC(=O)/C=C/c4ccc(/C=C/c5ccncc5)nc4)c3Cl)c2n1 | 0.76 | 0.51 | 87.3 | 43.6 | – |
| CNC(=O)c1ccc(/C=C/C(=O)NCC(=O)N(C)c2ccc(C)c(COc3cccc4c3nc(NC)n4C)c2C)cc1 | 94 | 670 | – | – | – |
| COc1nc2c(OCc3c(C)ccc(N(C)C(=O)CNC(=O)/C=C/c4ccc(NC(C)=O)nc4)c3C)cccc2n1C | 0.94 | 8.5 | 98.4 | 75.2 | – |
| Cc1ccc2cccc(OCc3c(Cl)ccc(N(C)C(=O)CNC(=O)/C=C/c4ccc(C(=O)Nc5ccncc5)nc4)c3Cl)c2n1 | 15 | 2.5 | 60 | – | – |
| Cc1ccc2cccc(OCc3c(Cl)ccc(N(C)C(=O)CNC(=O)/C=C/c4ccc(C(=O)Nc5cccnc5)cc4)c3Cl)c2n1 | 0.62 | 7.5 | 46.8 | – | – |
| Cc1ccc2cccc(OCc3c(Cl)ccc(N(C)C(=O)CNC(=O)/C=C/c4ccc(N5CCCC5=O)nc4)c3Cl)c2n1 | 0.13 | 5.2 | 89.9 | 68.6 | – |
| Cc1ccc2cccc(OCc3c(Cl)ccc(N(C)C(=O)CNC(=O)/C=C/c4cccc(C(=O)N(C)C)c4)c3Cl)c2n1 | 1.1 | – | – | – | 14 |
| Cc1cnc2cccc(OCc3c(C)ccc(N(C)C(=O)CNC(=O)/C=C/c4ccc(C(=O)N(C)C)cc4)c3C)c2n1 | 4.1 | 130 | – | – | – |
| CC(=O)Nc1ccc(/C=C/C(=O)NCC(=O)N(C)c2ccc(Cl)c(COc3cccc4ccc(C)nc34)c2Cl)cn1 [FR-173657] | 0.46 | 1.4 | 94.4 | 73.2 | – |
| Cc1ccc2cccc(OCc3c(C)ccc(N(C)C(=O)CNC(=O)/C=C/c4ccc(N5CCCC5=O)cc4)c3C)c2n1 | 0.47 | 9.3 | 94.9 | 75.7 | – |
| CCOc1nc2c(OCc3c(C)ccc(N(C)C(=O)CNC(=O)/C=C/c4ccc(C(=O)NC)cc4)c3C)cccc2n1C | 90 | 730 | – | – | – |
| Cc1ccc2cccc(OCc3c(Cl)ccc(N(C)C(=O)CNC(=O)/C=C/c4ccc(C(=O)Nc5ccccc5)cc4)c3Cl)c2n1 | 6.3 | 11 | – | – | – |
| CNC(=O)c1ccc(/C=C/C(=O)NCC(=O)N(C)c2ccc(Cl)c(COc3cccn4c(Br)c(C)nc34)c2Cl)cc1 | – | 9 | – | – | – |
| Cc1ccc2cccc(OCc3c(Cl)ccc(N(C)C(=O)CNC(=O)/C=C/c4ccc(C(=O)Nc5ccccn5)cc4)c3Cl)c2n1 | 11 | 30 | – | – | – |
| CNC(=O)c1ccc(/C=C/C(=O)NCC(=O)N(C)c2ccc(C)c(COc3cccc4ccc(C)nc34)c2C)cn1 | 2.2 | 58 | – | – | – |
| CNC(=O)c1ccc(/C=C/C(=O)NCC(=O)N(C)c2ccc(C)c(COc3cccc4c3nc(N(C)C)n4C)c2C)cc1 | 38 | 160 | – | – | – |
| CCOC(=O)Cc1nc2c(OCc3c(C)ccc(N(C)C(=O)CNC(=O)/C=C/c4ccc(C(=O)NC)cc4)c3C)cccc2n1C | 1100 | 8400 | – | – | – |
| CNC(=O)c1ccc(/C=C/C(=O)NCC(=O)N(C)c2ccc(C)c(COc3cccc4c3nc(C(C)=O)n4C)c2C)cc1 | 200 | 94 | – | – | – |
| Cc1ccc2cccc(OCc3c(Cl)ccc(N(C)C(=O)CNC(=O)/C=C/c4ccc(C(=O)N(C)C)cc4)c3Cl)c2n1 | 1.3 | 3.9 | 89.7 | 50.8 | – |
| CCn1c(C)nc2c(OCc3c(Cl)ccc(N(C)C(=O)CNC(=O)/C=C/c4ccc(C(=O)NC)cc4)c3Cl)cccc21 | 8.9 | 48 | – | – | – |
